Results collected from several papers.
OPRK1: Kappa-type opioid receptor (OPRK1, Homo sapiens, UniProt P41145)
HTR2A: 5-hydroxytryptamine receptor 2A (HTR2A, Homo sapiens, UniProt P28223)
PPO3: PPO3 (Agaricus bisporus, UniProt C7FF04)
HRH4: Histamine H4 receptor (HRH4, Homo sapiens, UniProt Q9H3N8)
SIGMAR1: Sigma non-opioid intracellular receptor 1 (SIGMAR1, Homo sapiens, UniProt Q99720)

SMILES	target	assay	conditions	Ki [µM]
CNC(=O)[C@@]12C[C@@H]1[C@@H](n1cnc3c(NCCC(F)(F)F)nc(C#Cc4ccc(Cl)s4)nc31)[C@H](O)[C@@H]2O	OPRK1	cell-free assay	–	> 10
Cc1nc2n(c(=O)c1CCN)CCCC2	HTR2A	ligand displacement, radioligand	cell membranes	> 10
CNC(=O)[C@@]12C[C@@H]1[C@@H](n1cnc3c(NC)nc(C#Cc4ccc(F)c(F)c4)nc31)[C@H](O)[C@@H]2O	OPRK1	cell-free assay	–	> 10
Cc1ccc(N=Nc2c(N)nc(N)nc2Cl)cc1	PPO3	enzyme activity, inhibitor	–	5.87
O[C@@H]1[C@H](O)[C@@H]2C[C@@H]2[C@H]1n1cnc2c(NCc3cccc(Cl)c3)nc(C#Cc3ccc(F)c(F)c3)nc21	OPRK1	cell-free assay	–	> 10
CN(CCCCNC(=O)c1cc2ccccc2[nH]1)[C@@H]1Cc2cccc3[nH]c(=O)n(c23)C1	HTR2A	ligand displacement, radioligand	–	1.44
O=C1NC(c2ccccc2)(c2ccccc2)C(=O)N1CCCN1CCCCC1	HRH4	ligand displacement, radioligand	cell membranes	> 10
CCNC(=O)[C@H]1O[C@@H](n2cnc3c(N)nc(NN=CC4CCC=CO4)nc32)[C@H](O)[C@@H]1O (stereo partly drawn)	Adenosine receptor A2a (ADORA2A, Homo sapiens, UniProt P29274)	ligand displacement, radioligand	–	0.00664
COc1ccccc1N1CCN(C/C=C/CNC(=O)c2cc3cc(OCCOCCF)ccc3[nH]2)CC1	SIGMAR1	cell-free assay	–	> 10
CCNc1nc(C#Cc2ccccc2)nc2c1ncn2[C@H]1[C@H](O)[C@H](O)[C@@H]2C[C@@H]21	OPRK1	cell-free assay	–	> 10
CCCCN1CCC(COC(=O)c2ccc(N)c(OCF)c2)CC1	HTR2A	cell-free assay, radioligand	–	> 10
O=C1c2ccccc2CCN1CCCCN1CCN(c2cccc(Cl)c2Cl)CC1	HTR2A	ligand displacement, radioligand	–	0.039
N=C(N)N1CCC[C@H]1c1nc(-c2ccc(CCC3CCCCC3)c(C(F)(F)F)c2)no1	Sphingosine kinase 1 (SPHK1, Homo sapiens, UniProt Q9NYA1)	enzyme activity, inhibitor	–	18
COc1ccc2c(ccn2CCCCN2Cc3cc(OC)c(OC)cc3C2)c1	SIGMAR1	ligand displacement, radioligand	cell membranes	0.19
Nc1nc(N)c(N=Nc2ccccc2[N+](=O)[O-])c(Cl)n1	PPO3	enzyme activity, inhibitor	–	3.6
CCCn1nc(C(=O)N2CCCCC2)c2c1CCC(N1CCN(Cc3ccc(C#N)cc3)CC1)C2 (stereo not drawn)	SIGMAR1	ligand displacement, radioligand	–	> 10
CNC(=O)[C@H]1O[C@@H](n2cnc3c(NC)nc(C#Cc4ccc(Cl)s4)nc32)[C@H](O)[C@@H]1O	OPRK1	cell-free assay	–	> 10
OCCCN1CC[C@@H]2C[C@H]1c1cc(-c3ccc(C(F)(F)F)cc3)ccc12	HRH4	ligand displacement, radioligand	–	5.51
CCCn1nc(C(=O)N(C)C)c2c1CCC(NCc1ccc(OC)cc1OC)C2 (stereo not drawn)	SIGMAR1	ligand displacement, radioligand	–	> 10
Cc1cccc(CN2CCCC(C(=O)NCCc3cccnc3)CC2)n1 (stereo not drawn)	OPRK1	cell-free assay	–	> 10
COc1ccc(N=Nc2c(N)nc(N)nc2N)cc1	PPO3	enzyme activity, inhibitor	–	7.63
CCCc1nc2c(C)cc(-c3nc4ccccc4n3C)cc2n1Cc1ccc(-c2ccccc2C(=O)O)cc1	Hepatic sodium/bile acid cotransporter (SLC10A1, Homo sapiens, UniProt Q14973)	transporter uptake, inhibitor	–	60
CCCn1nc(C(=O)N2CCCCC2)c2c1CCC(NCC1CCOCC1)C2 (stereo not drawn)	SIGMAR1	ligand displacement, radioligand	–	> 10
Cc1ccc(C(C)C)cc1NC(=O)COC(=O)c1ccc(O)cc1O	PPO3	enzyme activity, inhibitor	–	0.188
CNc1nc(C#Cc2ccc(Cl)s2)nc2c1ncn2[C@H]1[C@H](O)[C@H](O)[C@]2(C(=O)OC(C)C)C[C@H]12	OPRK1	cell-free assay	–	> 10
CCCn1nc(C(=O)N2CCCCC2)c2c1CCC(NCc1ccc(S(N)(=O)=O)cc1)C2 (stereo not drawn)	SIGMAR1	ligand displacement, radioligand	–	> 10
CNC(=O)[C@@]12C[C@@H]1[C@@H](n1cnc3c(NCc4cccc(Cl)c4)nc(C#Cc4ccc(F)cc4)nc31)[C@H](O)[C@@H]2O	OPRK1	cell-free assay	–	> 10
Cc1nc2n(c(=O)c1CCN1CCCCC1)CCCC2	HTR2A	ligand displacement, radioligand	cell membranes	~5
CCCn1nc(C(=O)N2CCCCC2)c2c1CCC(NCCCNC)C2 (stereo not drawn)	SIGMAR1	ligand displacement, radioligand	–	> 10
O[C@@H]1[C@H](O)[C@@H]2C[C@@H]2[C@H]1n1cnc2c(NCCc3ccccc3)nc(C#Cc3ccccc3Cl)nc21	OPRK1	cell-free assay	–	> 10
